The target in one assay is Cannabinoid receptor 1 (Homo sapiens, UniProt P21554). The assay can be described thus: Displacement of [3H]-CP55940 from human CB1 receptor transfected in HEK293EBNA cell membranes after 90 mins by liquid scintillation counting analysis. Set-up: species or system HEK293-EBNA.
Assay [1] addresses T1, Cannabinoid receptor 2 (Homo sapiens, UniProt P34972). The assay can be described thus: Displacement of [3H]-CP55940 from human CB2 receptor transfected in HEK293EBNA cell membranes after 90 mins by liquid scintillation counting analysis. Also noted: species or system HEK293-EBNA. The gist of the method:
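Human CB2-transfected HEK293EBNA membranes (about 0.18 mg/mL protein) in Tris-HCl with EDTA, MgCl₂ and fatty-acid-free BSA, pH 7.4. Compounds were pre-screened at a single concentration, with full curves only if displacement exceeded 50%. Ki from iterative curve fitting, three independent experiments in triplicate.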

Assay [2] concerns the target Cannabinoid receptor 2 (Mus musculus) (UniProt P47936). The assay is described as follows: Antagonist/inverse agonist activity at CB2 receptor in mouse BV-2 cells assessed as inhibition of WIN55,212-2-mediated attenuation of LPS-induced PGE2 release at 10 fold Ki after 16 hrs by ELISA immunoassay. Type of assay: cell-based. An outline of the steps:
(§1)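 Mouse BV-2 microglia plated at 5 × 10⁵ cells/well on poly-L-ornithine and grown overnight in DMEM with 10% FBS at 37 °C and 5% CO₂. The medium was switched to 1% FBS 1 h before treatment. Cells were then given LPS (E. coli 055:B5) for 16 h, alone or with test compound, and PGE2 release was measured. Data were analysed by one-way ANOVA.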
Background: ELISA stands for enzyme-linked immunosorbent assay.

Assay [3] shares this target. The assay can be described thus: Antagonist/inverse agonist activity at CB2 receptor in mouse BV-2 cells assessed as LPS-induced PGE2 relaese at 10 fold Ki after 16 hrs by ELISA immunoassay. The class given is cell-based. An outline of the steps: as §1
The target of assay [4] is T1, Cannabinoid receptor 2. The assay can be described thus: Antagonist/inverse agonist activity at human CB2 receptor transfected in Chem4 cell membranes after 30 mins by [35S]-GTPgammaS binding assay. The class given is functional. The gist of the method: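 Purchased CB2R-containing membranes in 20 mM HEPES with 100 mM NaCl and 10 mM MgCl₂, pH 7.4. Compound was added from 10⁻¹¹ to 10⁻⁵ M together with 30 nM CP55,940 and incubated 30 min at 30 °C. Non-specific signal was defined with unlabelled GTPγS. The reaction was stopped by GF/C filtration with phosphate-buffer washes, then scintillation counting.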
Background: Binding of GTPγS marks nucleotide exchange on a G protein.

Assay [5] has as its target Cannabinoid receptor 2 (Mus musculus) (UniProt P47936). The assay can be described thus: Antagonist/inverse agonist activity at CB2 receptor in mouse BV-2 cells assessed as LPS-induced PGE2 relaese at 10 fold Ki after 16 hrs by ELISA immunoassay in presence of CB2R antagonist SR144528. Type of assay: cell-based. An outline of the steps: as §1
The target is the same in assay [6]. Particulars: BV-2, 10 uM.

The source of these data is ChEMBL document CHEMBL3611977, “Synthesis, pharmacological evaluation and docking studies of pyrrole structure-based CB2 receptor antagonists” (Eur J Med Chem, 2015).

The term Ki denotes a dissociation constant, usually derived from enzyme kinetics or from competition with a known ligand. Low readings indicate higher affinity, high ones lower affinity. What is called IC50 is the concentration needed to halve the response being measured. A higher IC50 goes with a need for much substance.

Active and inactive are the calls of the source. The rule behind the calls is not given here.

Sequence of Cannabinoid receptor 2 (Mus musculus) (P47936 whole entry): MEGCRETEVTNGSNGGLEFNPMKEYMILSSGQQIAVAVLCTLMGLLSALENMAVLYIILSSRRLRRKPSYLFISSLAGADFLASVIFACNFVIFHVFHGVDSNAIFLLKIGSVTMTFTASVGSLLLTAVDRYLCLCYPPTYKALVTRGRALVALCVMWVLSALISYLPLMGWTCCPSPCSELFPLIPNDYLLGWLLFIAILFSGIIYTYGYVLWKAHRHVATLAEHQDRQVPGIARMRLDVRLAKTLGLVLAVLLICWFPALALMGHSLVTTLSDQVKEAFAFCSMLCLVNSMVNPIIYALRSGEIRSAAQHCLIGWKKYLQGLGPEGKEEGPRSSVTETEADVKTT
Sequence of Cannabinoid receptor 1 (P21554 whole entry): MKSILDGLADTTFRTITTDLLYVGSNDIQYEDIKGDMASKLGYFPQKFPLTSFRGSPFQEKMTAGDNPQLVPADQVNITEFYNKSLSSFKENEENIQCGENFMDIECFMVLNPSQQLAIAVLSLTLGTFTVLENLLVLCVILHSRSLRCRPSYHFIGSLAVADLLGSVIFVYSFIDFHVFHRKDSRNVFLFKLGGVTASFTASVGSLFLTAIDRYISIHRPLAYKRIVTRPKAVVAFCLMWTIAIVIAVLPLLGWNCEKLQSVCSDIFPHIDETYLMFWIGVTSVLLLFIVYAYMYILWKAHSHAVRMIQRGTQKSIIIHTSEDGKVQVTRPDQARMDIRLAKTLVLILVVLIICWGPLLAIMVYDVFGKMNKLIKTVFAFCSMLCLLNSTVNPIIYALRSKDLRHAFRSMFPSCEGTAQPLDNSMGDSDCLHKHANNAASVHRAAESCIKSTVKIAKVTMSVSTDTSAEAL
T1 sequence (P34972 whole entry): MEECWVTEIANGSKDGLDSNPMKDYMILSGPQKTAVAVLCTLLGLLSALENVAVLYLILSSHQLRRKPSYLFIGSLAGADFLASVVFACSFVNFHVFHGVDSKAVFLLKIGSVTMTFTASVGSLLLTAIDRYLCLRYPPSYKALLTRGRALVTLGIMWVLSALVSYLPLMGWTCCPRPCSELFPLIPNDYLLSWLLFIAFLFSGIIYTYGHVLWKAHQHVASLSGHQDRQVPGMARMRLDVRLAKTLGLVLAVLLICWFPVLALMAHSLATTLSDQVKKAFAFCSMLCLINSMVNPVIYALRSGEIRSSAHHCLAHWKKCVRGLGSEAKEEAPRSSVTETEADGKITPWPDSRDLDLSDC

In the case of `Cc1ccc(Cn2cc(C(=O)NCC34CC5CC(CC(C5)C3)C4)cc2-c2ccc(Cl)c(C)c2)cc1`, the Ki on Cannabinoid receptor 1 and on Cannabinoid receptor 2 [1] was above 5 µM throughout.

In the case of `Cc1ccc(Cn2cc(C(=O)Nc3cccc4ccccc34)cc2-c2ccc(Cl)c(C)c2)cc1`, the inhibitory constant (Ki) on Cannabinoid receptor 1 and on Cannabinoid receptor 2 [1] was above 5 µM in each case.

As for `Cc1ccc(Cn2cc(C(=O)N[C@@H]3CC4CC[C@@]3(C)C4(C)C)cc2-c2ccc(Cl)c(C)c2)cc1`, the inhibitory constant (Ki) stood at 0.368 µM at Cannabinoid receptor 1 and 0.164 µM at Cannabinoid receptor 2 [1].

On to `Cc1ccc(Cn2cc(CN3CCN(c4ccc(Cl)c(Cl)c4)CC3)cc2-c2ccc(Cl)c(C)c2)cc1`, for which the inhibitory constant (Ki) at Cannabinoid receptor 1 and at Cannabinoid receptor 2 [1] was above 5 µM each time.

Regarding `Cc1ccc(Cn2cc(C(=O)NN3CCCCC3)cc2-c2ccc(Cl)c(C)c2)cc1`, the Ki on Cannabinoid receptor 1 and at Cannabinoid receptor 2 [1] was above 5 µM throughout.

`Cc1ccc(Cn2cc(C(=O)NC[C@@H]3CCC4C[C@@H]3C4(C)C)cc2-c2ccc(Cl)c(C)c2)cc1`: the inhibition entry in assay [2], in assay [3] and in assay [5] was “Active” each time. At Cannabinoid receptor 2 [4], the IC50 turned out to be 1.82 µM. In addition, the Ki on Cannabinoid receptor 1 was above 5 µM; at Cannabinoid receptor 2 [1], 0.0722 µM.

On to `Cc1ccc(Cn2cc(C(=O)N3CCCCC3)cc2-c2ccc(Cl)c(C)c2)cc1`, for which the results for the Ki at Cannabinoid receptor 1 and on Cannabinoid receptor 2 [1] were 3.07 µM and 0.106 µM, respectively.

As for `Cc1ccc(Cn2cc(C(=O)N[C@@H](C)C3CCCCC3)cc2-c2ccc(Cl)c(C)c2)cc1`, affinity on Cannabinoid receptor 2 [1] was put at a Ki of 0.492 µM.

On to `Cc1ccc(Cn2cc(C(=O)NC34CC5CC(CC(C5)C3)C4)cc2-c2ccc(Cl)c(C)c2)cc1`, for which the Ki at Cannabinoid receptor 1 and at Cannabinoid receptor 2 [1] was above 5 µM throughout.

`Cc1ccc(Cn2cc(CN[C@@H]3C(C)(C)C4CC[C@@]3(C)C4)cc2-c2ccc(Cl)c(C)c2)cc1` had an inhibitory constant (Ki) at Cannabinoid receptor 2 [1] of 0.343 µM.

As for `Cc1ccc(Cn2cc(C(=O)N3CCN(c4ccccc4Cl)CC3)cc2-c2ccc(Cl)c(C)c2)cc1`, the values for the inhibitory constant (Ki) at Cannabinoid receptor 1 and at Cannabinoid receptor 2 [1] were above 5 µM and 1.71 µM, respectively.

Consider `Cc1ccc(Cn2nc(C(=O)N[C@@H]3CC4CC[C@@]3(C)C4(C)C)cc2-c2ccc(Cl)c(C)c2)cc1`, for which the Ki at Cannabinoid receptor 2 [1] was found to be 0.0072 µM.

Regarding `Cc1ccc(Cn2nc(C(=O)N[C@@H]3C(C)(C)[C@@H]4CC[C@@]3(C)C4)cc2-c2ccc(Cl)c(C)c2)cc1`, in assay [6], the inhibition result was “Active”.

Turning to `Cc1ccc(Cn2cc(C(=O)N[C@H]3C[C@@H](C)CC[C@@H]3C(C)C)cc2-c2ccc(Cl)c(C)c2)cc1`, the values for the Ki at Cannabinoid receptor 1 and at Cannabinoid receptor 2 [1] were above 5 µM and 1.1 µM, respectively.

For the molecule `Cc1ccc(Cn2cc(C(=O)N[C@@H]3C[C@@H]4C[C@H]([C@H]3C)C4(C)C)cc2-c2ccc(Cl)c(C)c2)cc1`, the Ki on Cannabinoid receptor 2 [1] is above 5 µM.

For the molecule `Cc1ccc(Cn2cc(C(=O)NN3CCCCCC3)cc2-c2ccc(Cl)c(C)c2)cc1`, the inhibition constant Ki was above 5 µM at Cannabinoid receptor 1 and 0.575 µM on Cannabinoid receptor 2 [1].

Regarding `Cc1ccc(Cn2cc(CN3CCN(c4ccc(Cl)cc4)CC3)cc2-c2ccc(Cl)c(C)c2)cc1`, the Ki on Cannabinoid receptor 1 and at Cannabinoid receptor 2 [1] was above 5 µM in each case.

For the molecule `Cc1ccc(Cn2cc(C(=O)NN3CCCC3)cc2-c2ccc(Cl)c(C)c2)cc1`, the Ki at Cannabinoid receptor 1 and on Cannabinoid receptor 2 [1] was above 5 µM in each case.

Regarding `Cc1ccc(Cn2cc(C(=O)N[C@H](C)C3CCCCC3)cc2-c2ccc(Cl)c(C)c2)cc1`, the inhibition constant Ki at Cannabinoid receptor 1 and on Cannabinoid receptor 2 [1] was above 5 µM in each case.

Turning to `Cc1ccc(Cn2cc(C(=O)NC3CCCCC3)cc2-c2ccc(Cl)c(C)c2)cc1`, the Ki at Cannabinoid receptor 1 is above 5 µM; on Cannabinoid receptor 2 [1], 0.244 µM.

Consider `Cc1ccc(Cn2cc(C(=O)N[C@@H]3C(C)(C)C4CC[C@@]3(C)C4)cc2-c2ccc(Cl)c(C)c2)cc1`, for which the inhibition entry in assay [2], in assay [3] and in assay [5] was “Active” throughout. Besides, the IC50 on Cannabinoid receptor 2 [4] was 0.171 µM. Also, the Ki was 1.47 µM on Cannabinoid receptor 1 and 0.0057 µM on Cannabinoid receptor 2 [1].
